Activity calls are given as the source filed them. The rule behind the calls is not given here.
Columns and labels:
A549 [1] = experiment: Induction of apoptosis in human A549 cells assessed as early apoptotic cells at 5 uM after 48 hrs by Annexin V-FITC/propidium iodide staining based FACS analysis (reference value: 0.94%); type: functional
How it was run: (§1)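 A549 cells seeded at 2 × 10⁵ per well, incubated overnight, then treated at 0, 5 or 10 µM. The legend gives 36 or 48 h; the methods section states 24 h. Annexin V-FITC/PI kit staining followed by flow cytometry. Early and late apoptotic cells expressed as cumulative percentage relative to control.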

CCRF-CEM = experiment: Antiproliferative activity against human CCRF-CEM cells after 48 hrs by MTT assay; type: functional, cell-based
How it was run: (§2)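 MTT assay: cells seeded at 4-8 × 10³ per well, incubated overnight at 37 °C in 5% CO₂, then given fresh medium with graded compound concentrations or equal DMSO for 48 h. MTT (5 mg/mL solution) added for a further 4 h, formazan dissolved in DMSO, absorbance read at 490 nm. Six cancer cell lines tested.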

A549 [2] = experiment: Induction of apoptosis in human A549 cells assessed as late apoptotic cells at 5 uM after 36 hrs by Annexin V-FITC/propidium iodide staining based FACS analysis (reference value: 0.29%); type: functional; how it was run: as §1
A549 [3] = experiment: Cell cycle arrest in human A549 cells assessed as accumulation at S phase at 0.5 uM after 36 hrs by propidium iodide staining based flow cytometry (reference value: 30.73%); type: functional
[4] = biological target: T1, DNA topoisomerase 1 (Homo sapiens) (UniProt P11387); experiment: Inhibition of human topoisomerase 1 assessed as reduction in enzyme-mediated relaxation of supercoiled pBR322 DNA at 50 to 100 uM after 10 to 15 mins by agarose gel electrophoresis
T1 sequence (whole entry): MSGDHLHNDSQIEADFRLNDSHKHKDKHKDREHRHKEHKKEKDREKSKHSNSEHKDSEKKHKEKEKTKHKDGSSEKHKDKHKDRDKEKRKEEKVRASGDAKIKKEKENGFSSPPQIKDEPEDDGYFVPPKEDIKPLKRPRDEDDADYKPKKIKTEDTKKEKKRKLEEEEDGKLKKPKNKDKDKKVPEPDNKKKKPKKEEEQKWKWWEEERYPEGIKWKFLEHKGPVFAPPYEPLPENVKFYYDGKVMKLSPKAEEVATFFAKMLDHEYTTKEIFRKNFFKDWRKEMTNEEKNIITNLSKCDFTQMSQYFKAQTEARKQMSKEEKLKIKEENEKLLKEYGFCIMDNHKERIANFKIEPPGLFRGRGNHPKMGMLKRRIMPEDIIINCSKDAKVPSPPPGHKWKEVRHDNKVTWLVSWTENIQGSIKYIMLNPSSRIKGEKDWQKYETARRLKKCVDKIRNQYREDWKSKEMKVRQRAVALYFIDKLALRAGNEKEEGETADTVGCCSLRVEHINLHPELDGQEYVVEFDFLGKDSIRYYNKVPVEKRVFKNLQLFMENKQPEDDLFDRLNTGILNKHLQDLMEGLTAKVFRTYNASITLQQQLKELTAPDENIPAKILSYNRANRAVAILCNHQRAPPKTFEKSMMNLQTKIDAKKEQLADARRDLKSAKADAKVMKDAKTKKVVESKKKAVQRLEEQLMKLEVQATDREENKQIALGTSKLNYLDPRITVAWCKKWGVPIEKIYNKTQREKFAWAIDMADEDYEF
How it was run: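 Relaxation of 500 ng supercoiled pBR322 by 1 unit human Topo I or Topo IIα, with or without compound, in 20 µL reaction buffer at 37 °C for 10-15 min. Reactions stopped with loading buffer, run on 0.8% agarose in TAE at 80 V for 30 min. Gels stained with ethidium bromide 2.5 µg/mL and viewed under UV.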

A549 [5] = experiment: Cell cycle arrest in human A549 cells assessed as accumulation at G2/M phase at 1 uM after 36 hrs by propidium iodide staining based flow cytometry (reference value: 7.62%); type: functional
A549 [6] = experiment: Cell cycle arrest in human A549 cells assessed as accumulation at G0/G1 phase at 5 uM after 36 hrs by propidium iodide staining based flow cytometry (reference value: 61.65%); type: functional
A549 [7] = experiment: Induction of apoptosis in human A549 cells assessed as increase in expression of cleaved caspase 3 at 1 to 2.5 uM after 48 hrs by Western blot analysis; type: functional, cell-based
How it was run: (§3)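 A549 cells grown to 80% confluency, treated with graded concentrations for 48 h, then lysed in Tris-HCl/NaCl/Triton X-100 buffer with protease inhibitors. 40 µg protein resolved on 12 or 15% SDS-PAGE and blotted to PVDF. Primary antibodies used at 1:1000 for 6-8 h, HRP anti-rabbit at 1:2000 for 2 h, ECL detection, β-actin as loading control.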

A549 [8] = experiment: Induction of apoptosis in human A549 cells assessed as increase in expression of cleaved caspase 9 at 1 to 2.5 uM after 48 hrs by Western blot analysis; type: functional, cell-based; how it was run: as §3
A549 [9] = experiment: Induction of apoptosis in human A549 cells assessed as late apoptotic cells at 10 uM after 48 hrs by Annexin V-FITC/propidium iodide staining based FACS analysis (reference value: 0.62%); type: functional; how it was run: as §1
[10] = Antiproliferative activity against human HCT116 cells after 48 hrs by MTT assay; type: functional, cell-based; details: HCT-116, 48 h; how it was run: as §2
HeLa = experiment: Antiproliferative activity against human HeLa cells after 48 hrs by MTT assay; type: functional, cell-based; how it was run: as §2
A549 [11] = experiment: Induction of DNA damage in human A549 cells assessed as tail DNA at 5 uM after 24 hrs by propidium iodide staining based comet assay (reference value: 0.02%); type: cell-based
How it was run: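 Alkaline comet assay. About 10⁵ A549 cells per well incubated 12 h, then treated 24 h in serum-free medium against a DMSO control. Cells embedded in low-melting agarose, lysed 2 h, alkaline-unwound 0.5 h at 4 °C, electrophoresed at 300 mA for 25 min in the dark. Slides neutralized, PI-stained, 50 random cells scored for % tail DNA.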

A549 [12] = experiment: Cell cycle arrest in human A549 cells assessed as accumulation at G2/M phase after 36 hrs by propidium iodide staining based flow cytometry; type: functional
A549 [13] = experiment: Induction of DNA damage in human A549 cells assessed as increase in gamma-H2AX expression at 1 to 2.5 uM after 48 hrs by Western blot analysis; type: cell-based; how it was run: as §3
A549 [14] = experiment: Induction of apoptosis in human A549 cells assessed as increase in expression of cleaved caspase 7 at 1 to 2.5 uM after 48 hrs by Western blot analysis; type: functional, cell-based; how it was run: as §3
A549 [15] = experiment: Cell cycle arrest in human A549 cells assessed as accumulation at S phase at 5 uM after 36 hrs by propidium iodide staining based flow cytometry (reference value: 30.73%); type: functional
Calf thymus DNA = experiment: Binding affinity to calf thymus DNA assessed as hypochromicity change at 10 uM after 5 mins by UV-vis spectrophotometry relative to control; type: nucleic-acid assay; details: Bos taurus
How it was run: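 ctDNA at 0-44 µM is added to compound at 10 µM final in Tris-HCl buffer (pH 7.4). UV-vis absorption spectra are recorded after 5 min standing. The binding constant K_b is taken from a plot of absorption data against DNA concentration.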

A549 [16] = experiment: Cell cycle arrest in human A549 cells assessed as accumulation at G2/M phase at 0.5 uM after 36 hrs by propidium iodide staining based flow cytometry (reference value: 7.62%); type: functional

- IC50 (CCRF-CEM): 2540 nM
- inhibition [4]: Active
- IC50 (HeLa): 1700 nM
- Activity (Calf thymus DNA): 60%
Compound: COc1ccc(CNc2c3ccc(Cl)cc3nc3ccc(OC)cc23)cc1
- Activity (A549 [1]): 4.23%
- Activity (A549 [2]): 10.47%
- Activity (A549 [3]): 30.4%
- Activity (A549 [5]): 9.62%
- Activity (A549 [6]): 62.04%
- Activity (A549 [7]): Active
- Activity (A549 [8]): Active
- Activity (A549 [9]): 82.46%
- IC50 [10]: 6320 nM
- Activity (A549 [11]): 52.3%
- Activity (A549 [12]): Dose-dependent effect
- Activity (A549 [13]): Active
- Activity (A549 [14]): Active
- Activity (A549 [15]): 21.45%
- Activity (A549 [16]): 8.12%

— ChEMBL document CHEMBL3792296, “Synthesis and antiproliferative activity of 9-benzylamino-6-chloro-2-methoxy-acridine derivatives as potent DNA-binding ligands and topoisomerase II inhibitors” (Eur J Med Chem, 2016)
